Source: ChEMBL document CHEMBL1221337, “The unsaturated acyclic nucleoside analogues bearing a sterically constrained (Z)-4'-benzamido-2'-butenyl moiety: Synthesis, X-ray crystal structure study, cytostatic and antiviral activity evaluations” (Bioorg Med Chem, 2010)
The source made the active and inactive calls. No cut-off for these calls is given here.

Assays:
Vaccinia virus = test: Antiviral activity against Vaccinia virus infected in HEL cells assessed as inhibition of virus-induced cytopathicity; type: functional, organism-based; conditions: Orthopoxvirus vaccinia
Sindbis virus = test: Antiviral activity against Sindbis virus infected in Vero cells assessed as inhibition of virus-induced cytopathicity; type: functional, organism-based
Summary of the method: (§1)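 Confluent cell monolayers in 96-well plates were inoculated with 100 CCID50 of virus. After 1 h adsorption, residual virus was removed. Cultures were then incubated with test compound at varying concentrations (200, 40, 8... µM). Viral cytopathicity was scored once it reached completion in untreated infected controls. Host cells: HEL for HSV-1 KOS and HSV-2 G; Vero for the Vero lines; HeLa for the HeLa lines.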

[1] = Cytotoxicity against human WI38 cells after 72 hrs by MTT assay; type: cell-based; conditions: WI-38, 72 h
Summary of the method: (§2)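 Adherent cells were plated at 3000–6000 cells/well on day 0, according to doubling time. Compound was added as five 10-fold dilutions (1 × 10⁻⁸–1 × 10⁻⁴ M), with DMSO ≤0.1%, and incubated 72 h. Read-out was MTT absorbance converted to percentage growth versus untreated wells on the same plate. IC50 was obtained by linear regression between bracketing concentrations; the highest concentration was reported as ">" if not reached. Quadruplicates, three experiments.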

[2] = tested on: Vesicular stomatitis virus; test: Antiviral activity against Vesicular stomatitis virus infected in human HeLa cells assessed as inhibition of virus-induced cytopathicity; type: functional, organism-based
Summary of the method: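 Confluent HeLa cultures were infected with 100 CCID50 of virus. Unadsorbed virus was removed after 1 h, and compound was added at serial concentrations (200, 40, 8…). Viral cytopathic effect was read when untreated virus-infected control wells reached full cytopathicity.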

Vero = test: Cytotoxicity against african green monkey Vero cells assessed as cell viability after 3 days by coulter counting; type: cell-based; conditions: chlorocebus sabaeus, 72 h
Punta Toro virus = test: Antiviral activity against Punta Toro virus infected in Vero cells assessed as inhibition of virus-induced cytopathicity; type: functional, organism-based; summary of the method: as §1
[3] = tested on: Respiratory syncytial virus; test: Antiviral activity against Respiratory syncytial virus infected in human HeLa cells assessed as inhibition of virus-induced cytopathicity; type: functional, organism-based; summary of the method: as §1
[4] = tested on: Mammalian orthoreovirus 1; test: Antiviral activity against Reovirus 1 infected in Vero cells assessed as inhibition of virus-induced cytopathicity; type: functional, organism-based; summary of the method: as §1
MIA PaCa-2 = test: Cytotoxicity against human MIAPaCa2 cells after 72 hrs by MTT assay; type: functional, cell-based; conditions: MIA PaCa-2, 72 h; summary of the method: as §2
HeLa [5] = test: Cytotoxicity against human HeLa cells assessed as cell viability after 3 days by coulter counting; type: cell-based; conditions: 72 h
SW-620 = test: Cytotoxicity against human SW620 cells after 72 hrs by MTT assay; type: functional, cell-based; conditions: SW-620, 72 h; summary of the method: as §2
HEp-2 = test: Cytotoxicity against human Hep2 cells after 72 hrs by MTT assay; type: functional, cell-based; conditions: HEp-2, 72 h; summary of the method: as §2
Human alphaherpesvirus 1 = test: Antiviral activity against HSV1 KOS infected in HEL cells assessed as inhibition of virus-induced cytopathicity; type: functional, organism-based; summary of the method: as §1
MCF7 = test: Cytotoxicity against human MCF7 cells after 72 hrs by MTT assay; type: functional, cell-based; conditions: MCF7, 72 h; summary of the method: as §2
SK-BR-3 = test: Cytotoxicity against human SK-BR-3 cells after 72 hrs by MTT assay; type: functional, cell-based; conditions: SK-BR-3, 72 h; summary of the method: as §2
HeLa [6] = test: Cytotoxicity against human HeLa cells after 72 hrs by MTT assay; type: functional, cell-based; summary of the method: as §2
HEL = test: Cytotoxicity against HEL cells assessed as cell viability after 3 days by coulter counting; type: cell-based; conditions: human, 72 h
Summary of the method: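 HEL cells were seeded at 5 × 10³ cells/well and allowed to proliferate 24 h. Medium with test compound at different concentrations was then added, and cells were incubated 3 days at 37 °C. Cell number was counted by Coulter counter. CC50 (50% reduction in cell number versus untreated controls) was read from plots of cell number (% of control) against concentration.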

MDCK = test: Cytotoxicity against MDCK cells assessed as cell viability after 3 days by coulter counting; type: cell-based, Canis lupus familiaris; conditions: dog, 72 h
Coxsackievirus B4 [7] = test: Antiviral activity against Coxsackievirus B4 infected in human HeLa cells assessed as inhibition of virus-induced cytopathicity; type: functional, organism-based; summary of the method: as §1
Coxsackievirus B4 [8] = test: Antiviral activity against Coxsackievirus B4 infected in Vero cells assessed as inhibition of virus-induced cytopathicity; type: functional, organism-based; summary of the method: as §1
Human respirovirus 3 = test: Antiviral activity against Parainfluenza 3 infected in Vero cells assessed as inhibition of virus-induced cytopathicity; type: functional, organism-based; summary of the method: as §1
Human alphaherpesvirus 2 = test: Antiviral activity against HSV2 G infected in HEL cells assessed as inhibition of virus-induced cytopathicity; type: functional, organism-based; conditions: strain G; summary of the method: as §1
Influenza A virus = test: Antiviral activity against influenza A virus H1N1; H3N2 infected in MDCK cells assessed as inhibition of virus-induced cytopathicity; type: functional, organism-based
Summary of the method: (§3)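 MDCK cells, nearly confluent in microtiter plates, were infected with 100 CCID50 per well. After 1 h adsorption, the inoculum was washed off. Cells were incubated with graded compound concentrations (200, 40, 8…). Cytopathicity was recorded at completion in untreated infected controls.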

Influenza B virus = test: Antiviral activity against influenza B virus infected in MDCK cells assessed as inhibition of virus-induced cytopathicity; type: functional, organism-based; summary of the method: as §3
[9] = tested on: Vesicular stomatitis virus; test: Antiviral activity against Vesicular stomatitis virus infected in HEL cells assessed as inhibition of virus-induced cytopathicity; type: functional, organism-based

Structure (SMILES) | inhibition (Vaccinia virus) | inhibition (Sindbis virus) | IC50 [1] | inhibition [2] | Activity (Vero) | inhibition (Punta Toro virus) | inhibition [3] | inhibition [4] | IC50 (MIA PaCa-2) | Activity (HeLa [5]) | IC50 (SW-620) | IC50 (HEp-2) | inhibition (Human alphaherpesvirus 1) | IC50 (MCF7) | IC50 (SK-BR-3) | IC50 (HeLa [6]) | Activity (HEL) | Activity (MDCK) | inhibition (Coxsackievirus B4 [7]) | inhibition (Coxsackievirus B4 [8]) | other results
O=C(NC/C=C\Cn1cc(C(F)(F)F)c(=O)[nH]c1=O)c1ccccc1 | inactive | inactive | > 100 µM | inactive | Non-toxic | inactive | inactive | inactive | > 100 µM | Non-toxic | > 100 µM | > 100 µM | inactive | > 100 µM | > 100 µM | > 100 µM | Non-toxic | Non-toxic | inactive | inactive | inhibition (Human respirovirus 3): inactive; inhibition (Human alphaherpesvirus 2): inactive; inhibition (Influenza A virus): inactive; inhibition (Influenza B virus): inactive; inhibition [9]: inactive
O=C(NC/C=C\Cn1ccc(=O)[nH]c1=O)c1ccc(F)cc1 | inactive | inactive | > 100 µM | inactive | Non-toxic | inactive | inactive | inactive | > 100 µM | Non-toxic | > 100 µM | > 100 µM | inactive | 2.7 µM | > 100 µM | > 100 µM | Non-toxic | Non-toxic | inactive | inactive | inhibition (Human respirovirus 3): inactive; inhibition (Human alphaherpesvirus 2): inactive; inhibition (Influenza A virus): inactive; inhibition (Influenza B virus): inactive; inhibition [9]: inactive
Nc1nc(=O)n(C/C=C\CNC(=O)c2ccccc2)cc1F | inactive | inactive | 50.2 µM | inactive | Non-toxic | inactive | inactive | inactive | > 100 µM | Non-toxic | > 100 µM | > 100 µM | inactive | 34.4 µM | > 100 µM | 71.9 µM | Non-toxic | Non-toxic | inactive | inactive | inhibition (Human respirovirus 3): inactive; inhibition (Human alphaherpesvirus 2): inactive; inhibition (Influenza A virus): inactive; inhibition (Influenza B virus): inactive; inhibition [9]: inactive
